From ChEMBL document CHEMBL4765301, “Discovery of novel TNNI3K inhibitor suppresses pyroptosis and apoptosis in murine myocardial infarction injury” (Eur J Med Chem, 2020)

Columns and labels:
[1] = test system: H9c2; assay: Cytoprotective activity against OGD-induced cell death in rat H9c2 cells assessed as cell viability at 1 uM incubated for 24 hrs by MTT assay (reference value: 42.08 to 49.11 %); assay type: functional; settings: read-out: Activity
[2] = target: Epidermal growth factor receptor (Homo sapiens) (UniProt P00533); assay: Inhibition of recombinant human EGFR (696 to end residues) assessed as residual activity at 1 uM using poly(Glu, Tyr) 4:1 as substrate incubated for 40 mins by [gamma-33P]-ATP scintillation counting based radiometry assay relative to control
Sequence of Epidermal growth factor receptor (Homo sapiens) (P00533 whole entry): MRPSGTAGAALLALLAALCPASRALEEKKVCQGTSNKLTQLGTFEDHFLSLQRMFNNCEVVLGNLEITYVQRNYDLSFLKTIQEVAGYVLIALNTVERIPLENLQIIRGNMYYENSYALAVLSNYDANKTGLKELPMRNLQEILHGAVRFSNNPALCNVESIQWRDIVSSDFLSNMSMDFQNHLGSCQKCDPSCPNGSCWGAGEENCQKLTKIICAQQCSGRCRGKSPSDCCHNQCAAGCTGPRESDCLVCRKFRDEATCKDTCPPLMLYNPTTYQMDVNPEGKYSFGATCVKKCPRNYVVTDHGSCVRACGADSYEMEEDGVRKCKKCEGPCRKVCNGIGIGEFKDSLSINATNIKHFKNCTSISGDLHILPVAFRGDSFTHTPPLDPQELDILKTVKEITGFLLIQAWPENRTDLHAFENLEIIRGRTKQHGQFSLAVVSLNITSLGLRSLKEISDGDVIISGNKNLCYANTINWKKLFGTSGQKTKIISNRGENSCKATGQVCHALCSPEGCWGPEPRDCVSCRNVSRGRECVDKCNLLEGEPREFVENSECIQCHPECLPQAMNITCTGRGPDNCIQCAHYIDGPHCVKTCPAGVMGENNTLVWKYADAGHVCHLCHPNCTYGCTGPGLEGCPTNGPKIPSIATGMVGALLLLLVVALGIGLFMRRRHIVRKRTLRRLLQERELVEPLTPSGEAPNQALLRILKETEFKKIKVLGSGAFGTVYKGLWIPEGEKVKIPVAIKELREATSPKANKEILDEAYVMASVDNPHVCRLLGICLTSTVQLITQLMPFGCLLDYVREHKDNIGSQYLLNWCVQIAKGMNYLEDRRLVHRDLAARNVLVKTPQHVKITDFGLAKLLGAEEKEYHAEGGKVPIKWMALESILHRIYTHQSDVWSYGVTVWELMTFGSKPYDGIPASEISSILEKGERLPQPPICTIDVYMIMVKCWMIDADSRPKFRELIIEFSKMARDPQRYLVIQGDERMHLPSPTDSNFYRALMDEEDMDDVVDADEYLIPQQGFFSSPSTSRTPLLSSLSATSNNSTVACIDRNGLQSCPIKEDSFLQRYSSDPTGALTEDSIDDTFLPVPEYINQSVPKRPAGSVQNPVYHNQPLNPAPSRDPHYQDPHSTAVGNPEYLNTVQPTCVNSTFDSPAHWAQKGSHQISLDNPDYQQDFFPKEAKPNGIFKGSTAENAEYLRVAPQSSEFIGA

[3] = target: Vascular endothelial growth factor receptor 1 (Homo sapiens) (UniProt P17948); assay: Inhibition of recombinant human FLT1 (783 to end residues) assessed as residual activity at 1 uM using KKKSPGEYVNIEFG as substrate incubated for 40 mins by [gamma-33P]-ATP scintillation counting based radiometry assay relative to control
Sequence of Vascular endothelial growth factor receptor 1 (Homo sapiens) (P17948 whole entry): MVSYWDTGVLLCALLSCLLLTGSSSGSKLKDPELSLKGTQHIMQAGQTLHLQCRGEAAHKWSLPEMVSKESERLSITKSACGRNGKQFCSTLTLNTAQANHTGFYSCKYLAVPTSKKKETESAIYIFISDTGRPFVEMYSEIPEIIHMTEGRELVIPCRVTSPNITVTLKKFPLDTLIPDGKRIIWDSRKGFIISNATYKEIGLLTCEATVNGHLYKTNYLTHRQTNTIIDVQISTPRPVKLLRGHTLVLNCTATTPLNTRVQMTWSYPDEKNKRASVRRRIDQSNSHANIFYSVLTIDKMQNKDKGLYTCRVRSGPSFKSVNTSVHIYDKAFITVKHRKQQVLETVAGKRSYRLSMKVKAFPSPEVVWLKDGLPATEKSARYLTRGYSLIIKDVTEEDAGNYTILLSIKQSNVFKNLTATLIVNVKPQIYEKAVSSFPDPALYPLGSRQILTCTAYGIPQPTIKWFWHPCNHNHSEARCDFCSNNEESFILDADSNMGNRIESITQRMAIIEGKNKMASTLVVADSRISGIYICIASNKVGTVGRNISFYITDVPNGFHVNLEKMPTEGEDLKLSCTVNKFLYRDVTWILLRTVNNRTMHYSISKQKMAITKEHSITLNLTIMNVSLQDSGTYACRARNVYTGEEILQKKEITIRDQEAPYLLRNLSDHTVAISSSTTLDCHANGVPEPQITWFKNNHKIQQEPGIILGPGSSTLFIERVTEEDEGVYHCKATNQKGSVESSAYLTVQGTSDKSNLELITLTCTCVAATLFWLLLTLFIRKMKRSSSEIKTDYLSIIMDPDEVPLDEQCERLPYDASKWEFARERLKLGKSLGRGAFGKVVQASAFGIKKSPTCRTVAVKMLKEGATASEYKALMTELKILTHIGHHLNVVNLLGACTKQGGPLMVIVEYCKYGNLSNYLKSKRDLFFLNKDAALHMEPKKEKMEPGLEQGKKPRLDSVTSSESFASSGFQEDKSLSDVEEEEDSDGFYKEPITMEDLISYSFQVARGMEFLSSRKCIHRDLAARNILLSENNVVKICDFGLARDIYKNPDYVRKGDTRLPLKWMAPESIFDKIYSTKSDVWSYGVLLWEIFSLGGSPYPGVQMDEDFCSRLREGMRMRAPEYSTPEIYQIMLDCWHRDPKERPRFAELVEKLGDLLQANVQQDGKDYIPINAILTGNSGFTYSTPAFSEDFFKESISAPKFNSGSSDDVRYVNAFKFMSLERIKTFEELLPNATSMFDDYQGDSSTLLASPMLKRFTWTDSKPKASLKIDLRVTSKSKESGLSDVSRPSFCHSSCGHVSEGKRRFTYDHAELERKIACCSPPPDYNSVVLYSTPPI

[4] = test system: H9c2; assay: Cytoprotective activity against OGD-induced cell death in rat H9c2 cells assessed as cell viability at 10 uM incubated for 24 hrs by MTT assay (reference value: 42.08 to 49.11 %); assay type: functional; settings: read-out: Activity
[5] = target: T1, Serine/threonine-protein kinase TNNI3K (Homo sapiens) (UniProt Q59H18); assay: Inhibition of TNNI3K (unknown origin) assessed as residual activity at 1 uM using biotinylated CTnI as substrate by HTRF analysis relative to control
T1 sequence (whole entry): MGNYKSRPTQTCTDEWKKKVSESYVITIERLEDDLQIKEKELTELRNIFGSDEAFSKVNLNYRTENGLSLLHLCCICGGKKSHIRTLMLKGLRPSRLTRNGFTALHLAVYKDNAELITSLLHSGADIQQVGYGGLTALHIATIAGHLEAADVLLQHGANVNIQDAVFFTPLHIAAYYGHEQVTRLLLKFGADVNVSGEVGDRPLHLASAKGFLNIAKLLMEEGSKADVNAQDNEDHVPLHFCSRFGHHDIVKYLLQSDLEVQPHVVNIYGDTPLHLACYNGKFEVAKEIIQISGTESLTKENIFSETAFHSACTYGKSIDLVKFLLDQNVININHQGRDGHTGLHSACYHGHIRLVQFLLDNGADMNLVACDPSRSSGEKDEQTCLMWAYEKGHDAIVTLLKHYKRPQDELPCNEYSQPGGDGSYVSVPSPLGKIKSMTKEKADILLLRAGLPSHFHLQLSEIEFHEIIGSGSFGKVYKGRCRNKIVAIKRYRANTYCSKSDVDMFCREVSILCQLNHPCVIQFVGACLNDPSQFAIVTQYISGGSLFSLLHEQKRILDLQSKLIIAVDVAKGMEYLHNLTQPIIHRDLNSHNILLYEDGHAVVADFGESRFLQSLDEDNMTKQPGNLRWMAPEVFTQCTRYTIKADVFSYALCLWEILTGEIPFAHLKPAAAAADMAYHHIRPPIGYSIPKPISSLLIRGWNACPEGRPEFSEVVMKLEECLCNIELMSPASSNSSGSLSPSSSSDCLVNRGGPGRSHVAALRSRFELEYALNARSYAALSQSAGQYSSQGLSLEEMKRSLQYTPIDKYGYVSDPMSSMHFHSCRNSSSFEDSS
Method in brief: (§1)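 TNNI3K was assayed by HTRF using a GST-tagged TNNI3K kinase domain and a biotinylated cardiac troponin I substrate peptide, followed by the two HTRF detection reagents. Compounds were screened at 1.0 µM, then IC50s were determined.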

[6] = target: Receptor tyrosine-protein kinase erbB-2 (Homo sapiens) (UniProt P04626); assay: Inhibition of recombinant human HER2 (676 to end residues) assessed as residual activity at 1 uM using poly(Glu, Tyr) 4:1 as substrate incubated for 40 mins by [gamma-33P]-ATP scintillation counting based radiometry assay relative to control
[7] = target: T2, Serine/threonine-protein kinase TNNI3K (Homo sapiens, UniProt Q59H18); assay: Inhibition of TNNI3K (unknown origin) using biotinylated CTnI as substrate by HTRF analysis; method in brief: as §1
T2 sequence (Q59H18 whole entry): T1 sequence (whole entry)

[8] = target: Vascular endothelial growth factor receptor 2 (Homo sapiens) (UniProt P35968); assay: Inhibition of recombinant human KDR (790 to end residues) assessed as residual activity at 1 uM using myelin basic protein as substrate incubated for 40 mins by [gamma-33P]-ATP scintillation counting based radiometry assay relative to control
Sequence of Vascular endothelial growth factor receptor 2 (Homo sapiens) (P35968 whole entry): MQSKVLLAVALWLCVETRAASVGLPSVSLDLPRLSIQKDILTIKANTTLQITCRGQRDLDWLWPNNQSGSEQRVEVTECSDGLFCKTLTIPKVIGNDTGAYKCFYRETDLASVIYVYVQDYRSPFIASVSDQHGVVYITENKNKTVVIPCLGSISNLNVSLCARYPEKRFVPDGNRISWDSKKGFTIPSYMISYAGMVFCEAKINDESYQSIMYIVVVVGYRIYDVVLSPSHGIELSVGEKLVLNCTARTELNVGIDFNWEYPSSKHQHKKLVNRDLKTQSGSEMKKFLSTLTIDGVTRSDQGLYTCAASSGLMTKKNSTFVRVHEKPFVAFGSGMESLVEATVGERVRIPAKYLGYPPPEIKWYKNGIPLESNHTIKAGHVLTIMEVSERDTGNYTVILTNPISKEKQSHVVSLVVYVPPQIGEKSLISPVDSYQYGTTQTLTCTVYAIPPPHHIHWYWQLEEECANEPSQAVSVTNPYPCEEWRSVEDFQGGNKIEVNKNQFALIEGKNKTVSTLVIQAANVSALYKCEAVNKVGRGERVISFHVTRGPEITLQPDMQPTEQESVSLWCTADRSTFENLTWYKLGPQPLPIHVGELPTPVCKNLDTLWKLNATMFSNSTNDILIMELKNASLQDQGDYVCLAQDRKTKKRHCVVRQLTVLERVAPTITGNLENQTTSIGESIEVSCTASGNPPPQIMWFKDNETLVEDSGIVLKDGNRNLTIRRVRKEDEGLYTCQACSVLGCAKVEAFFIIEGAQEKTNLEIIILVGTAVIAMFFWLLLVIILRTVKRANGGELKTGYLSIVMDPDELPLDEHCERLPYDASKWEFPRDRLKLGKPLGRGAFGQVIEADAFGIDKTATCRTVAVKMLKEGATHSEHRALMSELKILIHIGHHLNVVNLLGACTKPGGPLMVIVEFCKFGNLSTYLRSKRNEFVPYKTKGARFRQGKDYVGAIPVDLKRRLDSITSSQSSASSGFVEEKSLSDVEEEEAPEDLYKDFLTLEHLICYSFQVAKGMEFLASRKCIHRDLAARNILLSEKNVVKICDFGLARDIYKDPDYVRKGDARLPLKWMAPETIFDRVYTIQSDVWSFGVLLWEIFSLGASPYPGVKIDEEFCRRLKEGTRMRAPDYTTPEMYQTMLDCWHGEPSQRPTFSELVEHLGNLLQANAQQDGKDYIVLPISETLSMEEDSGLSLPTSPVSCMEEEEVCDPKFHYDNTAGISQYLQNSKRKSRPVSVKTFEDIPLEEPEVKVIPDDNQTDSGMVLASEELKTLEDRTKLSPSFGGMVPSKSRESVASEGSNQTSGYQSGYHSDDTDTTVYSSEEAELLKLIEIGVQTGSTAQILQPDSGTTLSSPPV

Row | SMILES | viability at 1 µM [1] [%] | Activity [2] [%] | Activity [3] [%] | viability at 10 µM [4] [%] | Activity [5] [%] | Activity [6] [%] | IC50 [7] [nM] | Activity [8] [%]
1 | CN1CCc2c(sc3ncnc(Nc4ccc(N(C)C)c(NC(=O)c5ccco5)c4)c23)C1 | 59.6 | 93 | 105 | 85.6 | 37 | 95 | 560 | 89
2 | CN1CCN(CCCN2CCc3c(sc4ncnc(Nc5ccc(N(C)C)c(NC(=O)c6ccco6)c5)c34)C2)CC1 | 61.1 | 90 | 100 | 79.9 | 33 | 107 | 640 | 88
3 | CCC(=O)Nc1cc(Nc2ncnc3sc4c(c23)CCN(CCCN2CCOCC2)C4)ccc1N(C)C | 62.4 | 105 | 90 | 82.2 | 37 | 108 | 480 | 86
